Data reported in ChEMBL document CHEMBL4251735, “New Hybrids Derived from Podophyllic Aldehyde and Diterpenylhydroquinones with Selectivity toward Osteosarcoma Cells” (ACS Med Chem Lett, 2018).
Active and inactive are the calls of the source. No cut-off for these calls is given here.

What was measured:
MG-63 [1] = assay: Induction of apoptosis in human MG63 cells assessed as total apoptotic cells at 1 uM after 24 hrs by annexin-V-FITC/propidium iodide staining based flow cytometric analysis (reference value: 10.42%); type: functional
HT-29 [2] = assay: Cytotoxicity against human HT-29 cells after 24 hrs by annexin-V-FITC/propidium iodide staining based flow cytometric method; type: functional, cell-based; conditions: HT-29, 24 h
Procedure, shortened: (§1)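 Flow cytometric cytotoxicity measured after 24 h exposure; IC50 derived. Viability was also plotted against drug concentrations from 0.1 to 100 µM over 24 h in HT-29, MCF-7 and MG-63.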

MG-63 [3] = assay: Cytotoxicity against human MG63 cells after 24 hrs by annexin-V-FITC/propidium iodide staining based flow cytometric method; type: functional, cell-based; conditions: MG-63, 24 h; procedure, shortened: as §1
MG-63 [4] = assay: Cell cycle arrest in human MG63 cells assessed as increase in accumulation at G2/M phase at 1 uM after 24 hrs by propidium iodide staining based flow cytometric analysis relative to control; type: functional
Procedure, shortened: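 MG-63 cells incubated 24 h with compound at 1 µM alongside vehicle control (DMSO, <0.001%); DNA content measured by fluorescence flow cytometry, giving percentages of cells in G0/G1, S and G2/M; significance versus control tested at p < 0.001.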

MCF7 [5] = assay: Cytotoxicity against human MCF7 cells after 72 hrs by MTT assay; type: functional, cell-based; conditions: for IC50: MCF7, 72 h
Procedure, shortened: (§2)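 MTT viability assay after 72 h incubation; IC50 reported as mean ± error from viability curves.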

MG-63 [6] = assay: Induction of apoptosis in human MG63 cells assessed as viable cells at 1 uM after 24 hrs by annexin-V-FITC/propidium iodide staining based flow cytometric analysis (reference value: 89.58%); type: functional; conditions: MG-63, 24 h, read-out: Activity
MCF7 [7] = assay: Cytotoxicity against human MCF7 cells after 24 hrs by annexin-V-FITC/propidium iodide staining based flow cytometric method; type: functional, cell-based; conditions: MCF7, 24 h; procedure, shortened: as §1
MG-63 [8] = assay: Cytotoxicity against human MG63 cells after 72 hrs by MTT assay; type: functional, cell-based; conditions: for IC50: MG-63, 72 h; procedure, shortened: as §2
HT-29 [9] = assay: Cytotoxicity against human HT-29 cells after 72 hrs by MTT assay; type: functional, cell-based; conditions: for IC50: HT-29, 72 h; procedure, shortened: as §2
MG-63 [10] = assay: Induction of apoptosis in human MG63 cells assessed as increase in late apoptotic cells at 1 uM after 24 hrs by annexin-V-FITC/propidium iodide staining based flow cytometric analysis; type: functional, cell-based
Procedure, shortened: (§3)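 Apoptosis was assessed in MG-63 cells treated for 24 h at 1 µM, alongside a DMSO vehicle control (<0.001%). Cells were stained with annexin V and PI and analysed by flow cytometry. Populations were classed as early apoptotic (annexin+/PI-), late apoptotic/dead (annexin+/PI+) or living (annexin-/PI-). Total annexin+ percentage and the PI-/PI+ ratio were reported.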

MG-63 [11] = assay: Cell cycle arrest in human MG63 cells assessed as reduction in accumulation at G0/G1-phase at 1 uM after 24 hrs by propidium iodide staining based flow cytometric analysis relative to control; type: functional; design: scale not given: the % may be the effect or the level left
Procedure, shortened: (§4)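 MG-63 osteosarcoma cells exposed to test agent at 1 µM for 24 h, with a DMSO vehicle control (<0.001%). DNA content was measured by fluorescence flow cytometry, and cells were assigned to G0/G1, S and G2/M phases as percentage of the population. Significance versus control was tested at p < 0.001.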

MG-63 [12] = assay: Induction of apoptosis in human MG63 cells assessed as increase in early apoptotic cells at 1 uM after 24 hrs by annexin-V-FITC/propidium iodide staining based flow cytometric analysis; type: functional, cell-based; procedure, shortened: as §3
MG-63 [13] = assay: Cell cycle arrest in human MG63 cells assessed as reduction in accumulation at S-phase at 1 uM after 24 hrs by propidium iodide staining based flow cytometric analysis relative to control; type: functional; design: scale not given: the % may be the effect or the level left; procedure, shortened: as §4

| Structure (SMILES) | Activity (MG-63 [1]) [%] | IC50 (HT-29 [2]) [µM] | IC50 (MG-63 [3]) [µM] | Activity (MG-63 [4]) | IC50 (MCF7 [5]) [µM] | viability at 1 µM (MG-63 [6]) [%] | IC50 (MCF7 [7]) [µM] | IC50 (MG-63 [8]) [µM] | IC50 (HT-29 [9]) [µM] | Activity (MCF7 [5]) | Activity (MG-63 [8]) | Activity (HT-29 [9]) | Activity (MG-63 [10]) | fold change (FC) (MG-63 [4]) | Activity (MG-63 [11]) [%] | Activity (MG-63 [12]) | Activity (MG-63 [13]) [%] |
| --- | --- | --- | --- | --- | --- | --- | --- | --- | --- | --- | --- | --- | --- | --- | --- | --- | --- |
| C=C1CCC2[C@](C)(CCC[C@]2(C)C(=O)OCCCOC(=O)[C@@H]2C(C=O)=Cc3cc4c(cc3[C@H]2c2cc(OC)c(OC)c(OC)c2)OCO4)[C@H]1CCc1ccc2c(OC(C)=O)ccc(OC(C)=O)c2c1 (stereo partly drawn) | 25.03 | > 100 | 58.2 | Active | 2.21 | 75 | > 100 | 2.23 | 1.51 |  |  |  |  |  |  |  |  |
| C=C1CCC2[C@](C)(CCC[C@]2(C)C(=O)OCCCBr)[C@H]1CCc1ccc2c(OC(C)=O)ccc(OC(C)=O)c2c1 (stereo partly drawn) |  |  |  |  |  |  |  |  |  | Active | Active | Active |  |  |  |  |  |
| COc1cc([C@@H]2c3cc4c(cc3[C@H](O)[C@H]3COC(=O)[C@H]23)OCO4)cc(OC)c1OC [PODOFILOX] | 48.56 | > 100 | 18.3 | Active | 0.028 | 51.4 | > 100 | 0.007 | 0.066 |  |  |  |  |  |  |  |  |
| C=C1CCC2[C@](C)(CCC[C@]2(C)C(=O)OCc2ccc(COC(=O)[C@@H]3C(C=O)=Cc4cc5c(cc4[C@H]3c3cc(OC)c(OC)c(OC)c3)OCO5)cc2)[C@H]1CCc1ccc2c(OC(C)=O)ccc(OC(C)=O)c2c1 (stereo partly drawn) | 89.96 | > 100 | 0.5 |  | 1.03 | 10 | > 100 | 0.15 | 1.44 |  |  |  | Active | 5 | 100 | Active | 100 |
| COC(=O)[C@@H]1C(C=O)=Cc2cc3c(cc2[C@H]1c1cc(OC)c(OC)c(OC)c1)OCO3 [PODOPHYLLIC ALDEHYDE] | 48.08 | > 100 | 1.23 | Active | 0.48 | 51.9 | > 100 | 0.06 | 0.029 |  |  |  | Active |  | 100 | Active | 100 |
| C=C1CCC2[C@](C)(CCC[C@]2(C)C(=O)OCCCCCCOC(=O)[C@@H]2C(C=O)=Cc3cc4c(cc3[C@H]2c2cc(OC)c(OC)c(OC)c2)OCO4)[C@H]1CCc1ccc2c(OC(C)=O)ccc(OC(C)=O)c2c1 (stereo partly drawn) | 11.24 | 57.6 | 44.6 |  | 1 | 88.8 | > 100 | 2.06 | 1.91 |  |  |  |  |  |  |  |  |
| C=C1CCC2[C@](C)(CCC[C@]2(C)C(=O)OCc2ccc(CBr)cc2)[C@H]1CCc1ccc2c(OC(C)=O)ccc(OC(C)=O)c2c1 (stereo partly drawn) |  |  |  |  |  |  |  |  |  | Active | Active | Active |  |  |  |  |  |
| C=C1CCC2[C@](C)(CCC[C@]2(C)C(=O)OC)[C@H]1CCc1ccc2c(OC(C)=O)ccc(OC(C)=O)c2c1 (stereo partly drawn) |  | 5.65 | 1.16 | Active | 0.015 |  | 29.9 | 0.41 | 0.018 |  |  |  |  |  |  |  |  |
| C=C1CCC2[C@](C)(CCC[C@]2(C)C(=O)OCCCCCCBr)[C@H]1CCc1ccc2c(OC(C)=O)ccc(OC(C)=O)c2c1 (stereo partly drawn) |  |  |  |  |  |  |  |  |  | Active | Active | Active |  |  |  |  |  |
